Assay results as given in ChEMBL document CHEMBL3785037, “Compound profiling and 3D-QSAR studies of hydrazone derivatives with activity against intracellular Trypanosoma cruzi” (Bioorg Med Chem, 2016).

What was measured:
[1] = Cytotoxicity against mouse NIH/3T3 cells after 4 days by CellTiter-Glo luminiscence assay; format: cell-based, NIH3T3; conditions: read-out: TC50
Method in brief: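 Mouse embryonic fibroblasts were seeded at 1x10^3 cells/well onto pre-dispensed compounds (top concentration 100 μM) for 4 days at 37 °C, 5% CO2. Controls were 0.5% DMSO (100% viable) and amphotericin B 50 μM (100% toxicity). Viability was measured as ATP by CellTiter-Glo luminescence at room temperature. TC50 was obtained by nonlinear regression.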

Trypanosoma cruzi = assay: Antitrypanosomal activity against intracellular amastigotes stage of recombinant Trypanosoma cruzi Tulahuen expressing beta galactosidase infected in NIH/3T3 cells assessed as growth inhibition after 4 days by HTS-ready assay; format: functional, organism-based; conditions: NIH3T3, 96 h
Method in brief: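 NIH-3T3 fibroblasts were mixed 1:1 with β-galactosidase-expressing Tulahuen trypomastigotes from LLC-MK2 culture supernatants, at 1x10^3 cells/well, onto pre-dispensed compounds (50 to 0.00085 μM, DMSO ≤0.5%). Cultures were held 4 days at 37 °C, 5% CO2. Resorufin-β-D-galactopyranoside (5 µM in PBS with Igepal) was added for 4 h at room temperature, and fluorescence was read at 531/595 nm. Untreated parasites served as negative control.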

HepG2 = assay: Cytotoxicity against human HepG2 cells 48 hrs by CellTiter-Glo luminiscence assay; format: functional; conditions: HepG2, 48 h, read-out: TC50 (the source's name)
Method in brief: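 Human hepatoma cells were plated at 3,000 cells/well onto pre-dispensed compounds, handled as for the fibroblast assay, and incubated 48 h at 37 °C, 5% CO2. ATP-based viability was read by CellTiter-Glo luminescence after room-temperature incubation. TC50 was obtained by nonlinear regression.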

[2] = Selectivity index, ratio of TC50 for mouse NIH/3T3 cells to IC50 for amastigotes stage of recombinant Trypanosoma cruzi Tulahuen expressing beta galactosidase infected in NIH/3T3 cells; format: toxicity, cell-based; conditions: read-out: Selectivity Index

| IC50 (Trypanosoma cruzi; read-out: IC50) | IC50 (Trypanosoma cruzi; read-out: pIC50 (converted)) | SMILES | CC50 at 96 h [1] | CC50 (HepG2) | selectivity ratio [2] |
| --- | --- | --- | --- | --- | --- |
| 2.24 µM | 2.24 µM | COc1ccc(-c2csc(N/N=C(\C)c3ccccn3)n2)cc1 | 3.47 µM | > 100 µM |  |
| 1.55 µM | 1.55 µM | C/C(=N\Nc1nc(-c2ccc(Cl)cc2Cl)cs1)c1ccccn1 | 2 µM | > 100 µM |  |
| 4.9 µM | 4.9 µM | C/C(=N\Nc1nc(-c2ccccc2)c(C)s1)c1ccc(Cl)c(Cl)c1 | 28.2 µM | > 100 µM |  |
| 2.63 µM | 2.63 µM | Cc1ccc(-c2csc(N/N=C/c3ccccn3)n2)cc1 | 43.6 µM | > 100 µM |  |
| 2.24 µM | 2.24 µM | Brc1ccc(-c2csc(N/N=C/c3ccccn3)n2)cc1 | 14.1 µM | > 100 µM |  |
| 1.7 µM | 1.7 µM | C/C(=N\Nc1nc(-c2ccc(C)cc2)cs1)c1ccccn1 | 4.47 µM | > 100 µM |  |
| 2.57 µM | 2.57 µM | NC(=S)N/N=C/CSc1cc(Cl)ccc1Cl | > 50.1 µM | > 100 µM |  |
| 1.26 µM | 1.26 µM | C/C(=N\Nc1nc(-c2ccc([N+](=O)[O-])cc2)cs1)c1ccccn1 | 20.9 µM | > 100 µM |  |
| 17.4 µM | 17.4 µM | COc1ccc(SC/C=N/NC(N)=S)cc1 | 0.52 µM | > 100 µM |  |
| 5.89 µM | 5.89 µM | NC(=S)N/N=C/CSc1ccc(F)cc1 | > 50.1 µM | > 100 µM |  |
| 4.9 µM | 4.9 µM | Cc1ccccc1SC/C=N/NC(N)=S | > 50.1 µM | > 100 µM |  |
| 24.6 µM | 24.5 µM | CC/C(=N\Nc1nc(-c2ccc(Br)cc2)c(C)s1)c1cccc(Br)c1 | 33.1 µM | > 100 µM |  |
| 1 µM | 1 µM | C/C(=N\Nc1nc(-c2ccc(Br)cc2)cs1)c1ccccn1 | 3.98 µM | 85.1 µM |  |
| 16.2 µM | 16.2 µM | C/C(=N\Nc1nc(-c2ccc(F)cc2)cs1)c1ccc(Cl)c(Cl)c1 | 28.2 µM | > 100 µM |  |
| 2.19 µM | 2.19 µM | C(=N\Nc1nc(-c2ccccc2)cs1)/c1ccccn1 | 17 µM | > 100 µM |  |
| 0.79 µM | 0.794 µM | Clc1ccc(-c2csc(N/N=C/c3ccccn3)n2)cc1Cl | 10.7 µM | > 100 µM |  |
| > 50.1 µM |  | CCC1S/C(=N/N=C(\C)c2ccc(Cl)c(Cl)c2)N(c2ccccc2)C1=O (configuration not stated) | > 50.1 µM | > 100 µM |  |
| 6.46 µM | 6.46 µM | Cc1ccc(SC/C=N/NC(N)=S)cc1 | > 50.1 µM | > 100 µM |  |
| 3.09 µM | 3.09 µM | NC(=S)N/N=C/CSc1ccccc1Cl | > 50.1 µM | > 100 µM |  |
| 2.29 µM | 2.29 µM | Fc1ccc(-c2csc(N/N=C/c3ccccn3)n2)cc1 | > 50.1 µM | 18.2 µM |  |
| 0.93 µM | 0.933 µM | C/C(=N\Nc1nc(-c2cccc3ccccc23)cs1)c1ccccn1 | 4.47 µM | > 100 µM |  |
| 1.62 µM | 1.62 µM | NC(=S)N/N=C/CSc1ccc(Br)cc1 | 28.8 µM | 53.7 µM |  |
| 0.89 µM | 0.891 µM | C/C(=N\Nc1nc(-c2cccc([N+](=O)[O-])c2)cs1)c1ccccn1 | 3.63 µM | > 100 µM |  |
| 1.38 µM | 1.38 µM | Cc1sc(N/N=C/c2ccccn2)nc1-c1ccc(Br)cc1 | 18.6 µM | > 100 µM |  |
| > 50.1 µM |  | C/C(=N\N=C1\SC(C(C)C)C(=O)N1c1ccccc1)c1ccc(Cl)c(Cl)c1 (configuration not stated) | > 50.1 µM | > 100 µM |  |

| IC50 (Trypanosoma cruzi; read-out: IC50) | IC50 (Trypanosoma cruzi; read-out: pIC50 (converted)) | SMILES | CC50 at 96 h [1] | CC50 (HepG2) | selectivity ratio [2] |
| --- | --- | --- | --- | --- | --- |
| 1.32 µM | 1.32 µM | C/C(=N\Nc1nc(-c2ccc(F)cc2)cs1)c1ccccn1 | 4.9 µM | 91.2 µM |  |
| 3.24 µM | 3.24 µM | Cc1ccc(C)c(SC/C=N/NC(N)=S)c1 | 20.9 µM | > 100 µM |  |
| 2.69 µM | 2.69 µM | COc1ccc(-c2csc(N/N=C/c3ccccn3)n2)cc1 | 11.5 µM | > 100 µM |  |
| 22.9 µM | 22.9 µM | CC/C(=N\Nc1nc(-c2cccc([N+](=O)[O-])c2)cs1)c1cccc(Br)c1 | 38 µM | > 100 µM |  |
| 0.63 µM |  | C/C(=N\N=C(\N)S)c1ccc(Cl)c(Cl)c1 | 17.8 µM | 43.6 µM |  |
| 3.39 µM | 3.39 µM | C(=N\Nc1nc(-c2cccc3ccccc23)cs1)/c1ccccn1 | 7.24 µM | > 100 µM |  |
| 1.78 µM | 1.78 µM | NC(=S)N/N=C/CSc1cccc(Cl)c1 | > 50.1 µM | > 100 µM | 28.1 |
| 8.32 µM | 8.32 µM | C/C(=N\Nc1nc(C)cs1)c1ccc(Cl)c(Cl)c1 | 38.9 µM | > 100 µM |  |
| 11 µM |  | O=[N+]([O-])c1ccc(-c2csc(N/N=C/c3ccccn3)n2)cc1 | > 50.1 µM | > 100 µM |  |
| 9.33 µM | 9.33 µM | NC(=S)N/N=C/CSc1ccccc1 | 3.55 µM | > 100 µM |  |
| 26.3 µM | 26.3 µM | CC/C(=N\Nc1nc(-c2ccc(C)cc2)cs1)c1cccc(Br)c1 | > 50.1 µM | > 100 µM |  |
| 1.86 µM | 1.86 µM | Clc1ccc(-c2csc(N/N=C/c3ccccn3)n2)cc1 | > 50.1 µM | > 100 µM | 26.9 |
| 2.09 µM | 2.09 µM | NC(=S)N/N=C/CSc1ccc(Cl)cc1 | 39.8 µM | 75.9 µM |  |
| 1.26 µM | 1.26 µM | C/C(=N\Nc1nc(-c2ccc(Cl)c(Cl)c2)cs1)c1ccccn1 | 2.34 µM | > 100 µM |  |
| > 50.1 µM |  | C/C(=N\N=C1\SC(C)C(=O)N1c1ccccc1)c1ccc(Cl)c(Cl)c1 (configuration not stated) | > 50.1 µM | > 100 µM |  |
| 1.12 µM | 1.12 µM | C/C(=N\Nc1nc(-c2ccccc2)cs1)c1ccccn1 | 3.89 µM | 91.2 µM |  |
| 1.35 µM | 1.35 µM | C/C(=N\Nc1nc(-c2ccc(Br)cc2)c(C)s1)c1ccccn1 | 2 µM | > 100 µM |  |
| 18.2 µM | 18.2 µM | CC/C(=N\Nc1nc(-c2ccccc2)cs1)c1cccc(Br)c1 | 26.3 µM | > 100 µM |  |
| 17 µM |  | CNC(=S)N/N=C(\C)c1ccc(Cl)c(Cl)c1 | > 50.1 µM | > 100 µM |  |
| 17 µM | 17 µM | COc1ccc(-c2csc(N/N=C(\C)c3ccc(Cl)c(Cl)c3)n2)cc1 | > 50.1 µM | > 100 µM |  |
| 1.05 µM | 1.05 µM | C/C(=N\Nc1nc(-c2ccc(Cl)cc2)cs1)c1ccccn1 | 5.25 µM | > 100 µM |  |
| 30.2 µM | 30.2 µM | CC/C(=N\Nc1nc(-c2ccc(OC)cc2)cs1)c1cccc(Br)c1 | > 50.1 µM | > 100 µM |  |
| 3.24 µM | 3.24 µM | Cc1cccc(SC/C=N/NC(N)=S)c1 | > 50.1 µM | > 100 µM |  |
| 1.62 µM | 1.62 µM | O=[N+]([O-])c1cccc(-c2csc(N/N=C/c3ccccn3)n2)c1 | 38 µM | > 100 µM | 23.5 |
| 1.05 µM | 1.05 µM | Clc1ccc(-c2csc(N/N=C/c3ccccn3)n2)c(Cl)c1 | 14.5 µM | > 100 µM |  |
